From PubChem BioAssay
NSD2 HMT inh: NSD2 (human) methyltransferase inhibition | NSD2 peptide methylation, AlphaScreen, 120 min | actives 0.54% (n = 310,000) | inhibition, % at 12.5 µM | O96028
DNMT1 block: DNMT1 (human) enzyme inhibition; P26358; DNMT1 molecular beacon, Hinp1I cleavage, fluorescence; actives 0.83% (n = 360,000); inhibition (reported as % activation of signal), % at 10 µM; AID 588458
Target sequence (P26358 504-1616 limits assumed): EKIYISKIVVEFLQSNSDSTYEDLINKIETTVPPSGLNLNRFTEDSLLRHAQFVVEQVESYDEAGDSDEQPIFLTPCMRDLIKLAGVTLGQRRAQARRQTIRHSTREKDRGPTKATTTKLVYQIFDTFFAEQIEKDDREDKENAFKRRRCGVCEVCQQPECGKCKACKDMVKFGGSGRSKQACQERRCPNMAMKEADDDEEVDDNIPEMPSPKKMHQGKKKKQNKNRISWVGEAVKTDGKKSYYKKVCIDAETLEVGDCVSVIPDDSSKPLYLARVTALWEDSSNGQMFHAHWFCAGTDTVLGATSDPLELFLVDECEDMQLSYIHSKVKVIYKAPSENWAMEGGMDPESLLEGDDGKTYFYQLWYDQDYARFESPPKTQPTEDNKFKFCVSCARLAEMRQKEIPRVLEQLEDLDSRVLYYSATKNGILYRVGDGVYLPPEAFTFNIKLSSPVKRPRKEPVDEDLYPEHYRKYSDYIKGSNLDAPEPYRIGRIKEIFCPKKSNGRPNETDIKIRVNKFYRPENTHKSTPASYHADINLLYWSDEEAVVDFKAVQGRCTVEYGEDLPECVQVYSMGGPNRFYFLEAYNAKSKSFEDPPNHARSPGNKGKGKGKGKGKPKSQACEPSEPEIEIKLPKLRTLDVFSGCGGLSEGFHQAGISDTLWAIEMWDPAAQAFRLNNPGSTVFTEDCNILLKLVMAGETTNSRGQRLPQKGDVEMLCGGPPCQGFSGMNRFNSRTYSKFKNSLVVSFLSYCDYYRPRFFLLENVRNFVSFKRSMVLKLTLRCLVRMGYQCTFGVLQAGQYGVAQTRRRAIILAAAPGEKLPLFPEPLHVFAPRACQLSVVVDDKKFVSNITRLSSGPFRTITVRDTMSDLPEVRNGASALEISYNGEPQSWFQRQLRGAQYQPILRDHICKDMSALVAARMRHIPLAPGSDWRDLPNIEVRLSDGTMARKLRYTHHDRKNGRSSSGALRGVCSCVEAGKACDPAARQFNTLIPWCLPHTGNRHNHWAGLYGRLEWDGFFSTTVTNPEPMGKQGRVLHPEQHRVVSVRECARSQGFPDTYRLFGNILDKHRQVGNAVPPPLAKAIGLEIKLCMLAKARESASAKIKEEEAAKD
NS3 helicase inh: inhibitors of Hepatitis C virus NS3 helicase; NS3 helicase DNA unwinding, Cy5 molecular beacon fluorescence; inhibition, % at 10.9 µM; actives 0.56% (n = 290,000);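 active = inhibition above the mean of all tested compounds plus 3 SD, set per campaign, cut at about 35% in these data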
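assay system = NS3 helicase fragment of HCV | buffer or medium = MOPS pH 6.5, MgCl2, DTT, Tween20, BSA | timing = 60 min unwinding reaction at 25 °C after ATP addition | signal = Cy5 beacon fluorescence read at start and 1 h | read-out basis = % inhibition of unwinding | control set = low DMSO, high thioflavine S at 110 µM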
Casp6 inh: caspase-6 (human) enzyme inhibition; purified caspase-6, Z-VEID-R110 cleavage fluorescence; inhibition, % at 12.5 µM; actives 0.53% (n = 350,000);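 active = mean inhibition across replicates at least about 35%, with every replicate also reaching that limit, limit read from the data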
NS3 helicase cf: HCV NS3 helicase inhibition, confirmation assay; shares compounds with NS3 helicase inh; NS3 helicase DNA unwinding, Cy5 molecular beacon fluorescence; inhibition, % at 10.9 µM; actives 31% (n = 1,600);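 active = inhibition above the mean of all tested compounds plus 3 SD, cutoff set per campaign, cut at about 36% in these data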
FID counter trip: displaces DNA intercalator in HCV helicase counter-screen. shares compounds with NS3 helicase inh. inhibition, % at 7.9 µM. DNA fluorescent intercalator displacement, fluorescence. actives 4% (n = 1,600). AID 1945; in the data active = inhibition above about 37%;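 note: higher means more displacement of ethidium bromide from the DNA hairpin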
DNA FID DR: DNA intercalator displacement in dose response; shares compounds with NS3 helicase inh; 120 tested, under 10 active; IC50, µM; fluorescent intercalator displacement from DNA, fluorescence; call rule not given here
A number is an active result; i = inactive; nt = not tested or not shown. A selection: hits, their analogues and other compounds. The true share with any hit is near 1.5%. Cut-off read from the data, not from the text of the source, unless noted: active = inhibition above about 50%; inactive = the rest.

SMILES | NSD2 HMT inh | DNMT1 block | NS3 helicase inh | Casp6 inh | NS3 helicase cf | FID counter trip | others
CC(=O)C1=C(O)C(=O)N(c2ccc(Br)cc2)C1c1cccc(F)c1 (stereo not drawn) | i | i | 37 | i | i | i
COc1cc(/C=N/NC(=O)c2ccccc2O)ccc1OCC(=O)Nc1ccccc1 | i | i | i | i | nt | nt
COc1ccccc1NC(=O)N1C[C@@H]2[C@H](c3ccccc31)[C@H](CO)N2C(=O)C1CC1 | nt | nt | nt | i | nt | nt
COc1ccc(O)c(CN2CCN(C/C=C/c3ccccc3)CC2)c1 | i | i | i | nt | nt | nt
CCc1ccc(C(=O)C(C)OC(=O)C2COc3ccccc3O2)cc1 (stereo not drawn) | i | i | 45 | i | i | i
Cc1ccc(NC(=S)Nc2cccc(-c3n[nH]c(=S)o3)c2)cc1 | i | i | 39.5 | i | i | i
Cc1ccc(C(=O)N/C(=C/c2ccco2)C(=O)NCc2ccco2)cc1 | i | i | 37 | i | i | i
Cc1nnc(SCC2=C(C(=O)O)N3C(=O)C(NC(=O)C(C)n4nc(C(F)(F)F)cc4C)C3SC2)s1 (stereo not drawn) | i | i | 39.9 | i | i | i
CC(=O)c1sc(C(=O)O)c(-c2ccco2)c1-c1ccco1 | i | i | 52.0 | 64.5 | i | 39.0
COc1ccccc1OCCCOc1cccc(/C=C2\SC(=O)NC2=O)c1 | i | i | 44.2 | i | 68.1 | i | DNA FID DR=i
CCc1ccc(-n2c(SCC(=O)N3Cc4ccccc4CC3C(=O)O)nnc2-c2ccncc2)cc1 (stereo not drawn) | nt | i | 41.9 | i | i | i
CC(=O)Oc1ccc(C(=O)[C@H]2[C@H]3C(=O)N(c4ccc(C)cc4)C(=O)[C@H]3[C@@H]3C=CC=NN32)cc1 | i | i | i | i | nt | nt
C=CCOc1ccc(C2/C(=C(\O)c3ccc4c(c3)OCCO4)C(=O)C(=O)N2CCCN2CCOCC2)cc1 (stereo not drawn) | i | i | 50 | i | i | i
CCC1CCc2sc(C(=O)O)cc2C1 (stereo not drawn) | i | i | i | nt | nt | nt
COc1ccc(OCc2cc(C(=O)NC3CCOC(C)(C)C3)no2)c2ccccc12 (stereo not drawn) | i | i | 47.2 | i | i | i
CN(C)c1ccc(/C=N/NC(=O)C(O)(c2ccccc2)c2ccccc2)o1 | i | i | 65 | nt | i | i
O=C(C[C@@H]1CC[C@@H]2[C@H](COC[C@@H](O)CN2C(=O)c2ccc3c(c2)OCO3)O1)NC1CCCC1 | nt | nt | nt | i | nt | nt
O=C(COC(=O)/C=C/c1cccc([N+](=O)[O-])c1)NCC1CCCO1 (stereo not drawn) | i | i | 48 | i | i | i
Cc1[nH]c2ccc(C(=O)O)cc2c1C | i | i | i | nt | nt | nt
COc1ccc2nc3cc(Cl)ccc3c(Nc3cc(C(C)C)c(O)cc3C)c2c1 | i | i | i | i | nt | nt
CCOC(=O)c1cc2c(C)n(-c3ccc(OCC)cc3)c(C)c2ccc1=O | i | i | 55 | nt | i | i
CC(C)c1ccc(NC(=O)c2ccccc2NC(=O)C2CCCCC2C(=O)O)cc1 (stereo not drawn) | i | i | 45 | i | 48 | i
O=c1[nH]c(=S)[nH]c2c1C(c1ccc(Br)cc1)c1c([nH]c(=S)[nH]c1=O)O2 | nt | 67 | 43 | 96 | 75 | i
CC1CN(C(=O)C2CCCCC2)C(C)CN1C(=O)C1CCCCC1 (stereo not drawn) | i | i | i | nt | nt | nt
CCCCOc1ccc(C2C(C(=O)c3ccc(C)o3)=C(O)C(=O)N2Cc2ccco2)cc1 (stereo not drawn) | i | i | 69 | i | 135 | i | DNA FID DR=i
SMILES | NSD2 HMT inh | DNMT1 block | NS3 helicase inh | Casp6 inh | NS3 helicase cf | FID counter trip | others
COc1ccccc1NC(=O)CCS(=O)(=O)c1ccc2c(c1)NC(=O)C(C)S2 (stereo not drawn) | i | i | 45.5 | nt | i | i
COc1ccccc1NC(=O)c1sc2nc(-c3ccco3)ccc2c1N | i | i | 49 | nt | i | i
O=C(O)c1c(C(=O)N2N=C3/C(=C/c4ccccc4)CCCC3C2c2ccccc2)cccc1[N+](=O)[O-] (stereo not drawn) | i | i | 48.9 | i | 69.3 | i
Cc1ccc(S(=O)(=O)Nc2cc(C)c(O)cc2C)cc1 | i | i | i | nt | nt | nt
CCNC(=S)N1CCN(Cc2ccc3c(c2)OCO3)CC1 | i | i | i | i | nt | nt
CNC(=O)/C(C#N)=c1\s/c(=C/C(=O)OC)c(=O)n1-c1ccccc1 | i | i | i | nt | nt | nt
Cc1cc(-c2csc(NC(=O)c3ccc(=O)[nH]c3)n2)c(C)n1Cc1ccccc1 | i | i | 73.9 | i | i | i
O=[N+]([O-])c1ccc(NN=Cc2ccccc2)nc1 | i | i | nt | i | nt | nt
Cc1cc(C(=O)Cn2ncc(Cl)c(Cl)c2=O)c(C)n1CC(F)(F)F | i | i | 57 | i | i | i
COc1ccc(Nc2nccc(-c3ccc(C#N)cc3)n2)cc1 | i | i | 36.8 | i | i | i
COc1cccc(C(=O)N/N=C/c2ccc(OC)c(COc3ccccc3C(N)=O)c2)c1 | i | i | 43.2 | i | i | i
CC(=O)N(C)C[C@H]1Oc2cc(-c3ccncc3)ccc2S(=O)(=O)N([C@@H](C)CO)C[C@H]1C | nt | nt | nt | i | nt | nt
O=C(c1ccccn1)N1CC2(C1)[C@H](c1ccccc1)[C@H](CO)N2C(=O)C1CCC1 | nt | nt | nt | i | nt | nt
COc1ccc(S(=O)(=O)Nc2ccc3c(c2)C(=O)N([C@@H](C)CO)C[C@@H](C)[C@H](CN(C)S(=O)(=O)c2c(C)noc2C)OCCCC[C@@H](C)O3)cc1 | nt | nt | nt | i | nt | nt
Cc1cc(/C=C2\Cc3ccccc3C2=O)c(C)n1-c1ccccc1 | i | i | 38.8 | i | i | i
CN=c1scc(-c2ccc(F)cc2)n1/N=C/c1ccc(O)c(O)c1 | nt | i | 45 | i | i | i
CCCCC(CCC(=O)O)(C(=O)OCC)c1csc(Nc2ccc(OCC)cc2)n1 (stereo not drawn) | i | i | 85 | i | 58 | i
O=C(C[C@@H]1CC[C@@H]2[C@H](COC[C@H](O)CN2C(=O)c2ccccn2)O1)NC1CCC1 | nt | nt | nt | i | nt | nt
N#Cc1ccc(NC(=O)COC(=O)CCc2nc3ccccc3c(=O)[nH]2)cc1 | i | i | i | i | nt | nt
CCOc1ccc(-n2c(C)cc(/C=C3/C(=N)N4C(=NC3=O)SN=C4S(C)(=O)=O)c2C)cc1 | nt | i | 37.9 | i | 83.7 | i
CO[C@H]1CN(C)C(=O)c2ccc(NC(=O)c3nc4ccccc4s3)cc2OC[C@@H](C)NC[C@H]1C | nt | nt | nt | i | nt | nt
COCCNC(=O)C[C@H]1C[C@H]2c3cc(NS(=O)(=O)c4ccccc4)ccc3O[C@H]2[C@@H](CO)O1 | nt | nt | nt | i | nt | nt
O=C(O)CCCCCCCCCCCc1ccccc1 | nt | i | 38.1 | i | 70.2 | i
Cc1[nH]c2ccccc2c1C(=O)COC(=O)c1ccc[n+]([O-])c1 | i | i | 45.6 | i | i | i
CCOC(=O)C1C(=O)C(=O)N(C(C)C)C1C(=O)OCC (stereo not drawn) | i | i | nt | i | nt | nt
CSc1sc(-c2ccnc(SCC(=O)C(C)(C)C)n2)c2c1C(=O)CC(C)(C)C2 | i | i | 56.4 | i | i | i
CCOC(=O)c1ccc(N2C(=O)C(O)=C(C(C)=O)C2c2ccc([N+](=O)[O-])cc2)cc1 (stereo not drawn) | i | i | 45 | i | 36 | i
